Measured values reported in PubChem BioAssay.
Active and inactive are the calls of the source.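 How the source made its calls, unless noted: active means viability at or below 30% in both replicate assays; inconclusive means viability at or below 30% in just one of the two assays; inactive means the rest.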

Tests used:
[1] = SK-BR-3 cell growth inhibitors, pilot screen, 24 h, human (AID 572;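 active means viability at or below 10% of carrier control in both of two separate runs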;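 further: compound exposure lasted between 18 and 24 h rather than exactly 24 h; 100% = carrier-treated control wells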); details: SK-BR-3 viability, CellTiter-Glo luminescence, at 10 µM, stronger effect = lower value
[2] = HUVEC growth inhibition – cell-based, human, primary screen (AID 575); details: HUVEC proliferation, CellTiter-Glo luminescence, 72 h; at 10 µM; stronger effect = lower value;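 further: 100% = median of untreated cell wells with 0.1% DMSO on each plate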
Outline: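 Test system: primary human umbilical vein endothelial cells; medium: endothelial basal medium with 2% FBS plus growth supplements; dosing: 10 µM compound only; times: 72 h treatment at 37 °C; signal: CTG luminescence; read-out: % viability relative to median vehicle-well signal on each plate; control set: vehicle and MePR control wells; plate: 384-well, collagen-coated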

[3] = growth inhibitors of H69AR lung tumor, primary screen, human, duplicate replicates (AID 580;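 active means viability at or under a set limit in both replicates, limit being median viability minus 3 SD, cut at about 48% in these data, passing the limit was not always enough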;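 further: 100% = mean luminescence of untreated wells and 0% = no signal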); details: H69AR lung tumor cells viability, ATP luminescence, 72 h; at 10 µM; stronger effect = lower value
[4] = reversal of MRP1-mediated doxorubicin resistance, pilot screen, H69AR cells, doxorubicin co-treatment (AID 601;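 active means viability loss from added drug above about 55%, and viability with drug at most 40%, in both replicates, limit read from the data, passing the limit was not always enough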); details: CellTiter-Glo, 72 h, at 10 µM; for differential viability (reversal): stronger effect = higher value
[5] = 384-well plate pilot, post-Golgi transport modulator project, inhibition of yeast transport mutant growth (AID 636; in the data active means inhibition above about 31%); details: absorbance 615 nm, about 18 h, stronger effect = higher value
[6] = growth suppression of yeast trafficking mutant, preliminary HTS, modulators of trafficking downstream of Golgi apparatus project, 1536-format plate, OD 615 nm (AID 637; in the data active means inhibition above about 30%); details: yeast transport mutant growth, absorbance 615 nm, 18 h; stronger effect = higher value
[7] = H69AR cells + 2 uM doxorubicin, measured here: viability with 2 uM doxorubicin, stronger effect = lower value
[8] = H69AR cells, compound alone cytotoxicity

Compound | viability [1] | viability [2] | viability [3] | differential viability (reversal) ([4]; H69AR cells + 2 uM doxorubicin) | viability [4, 7] | viability [4, 8] | inhibition [5] | inhibition [6]
CCc1ccccc1NC(=O)c1ccoc1C | 102% (inactive) | 107% (inactive) | 101% (inactive) | 10.8% (inactive) | 90.2% | 101% | 1.78% (inactive) | 4.19% (inactive)
NS(=O)(=O)c1ccc(CCNC(=O)c2cccnc2)cc1 | 126% (inactive) | 92.3% (inactive) | 97.2% (inactive) | 3.81% (inactive) | 93.4% | 97.2% | -4.46% (inactive) | -0.91% (inactive)
Cc1ccc(CS(=O)(=O)Cc2ccc(C(=O)NCc3ccccn3)o2)cc1 | 95% (inactive) | 99.8% (inactive) | 99.4% (inactive) | 9% (inactive) | 90.4% | 99.4% | -1.87% (inactive) | -0.18% (inactive)
Cc1cc2ccccc2c(=O)n1CC(=O)Nc1ccc2c(c1)OCO2 | 136% (inactive) | 86.6% (inactive) | 98.9% (inactive) | 5.25% (inactive) | 93.7% | 98.9% | -2.34% (inactive) | -7.05% (inactive)
O=C(Cn1c(=O)oc2ccccc21)N1CCN(c2ccccc2)CC1 | 94% (inactive) | 104% (inactive) | 88.8% (inactive) | -3.33% (inactive) | 92.1% | 88.8% | -8.63% (inactive) | 8.18% (inactive)
CCOC(=O)C1=C[C@]2(CC)CCCN3CCc4c(n1c1ccccc41)[C@@H]32 | 70% (inactive) | 49.9% (inactive) | 80.1% (inactive) | 16.4% (inactive) | 63.7% | 80.1% | -0.26% (inactive) | -1.67% (inactive)
Cc1csc(NC(=O)CCn2c(=O)oc3ccccc32)n1 | 91% (inactive) | 98.8% (inactive) | 94.4% (inactive) | 9.97% (inactive) | 84.5% | 94.4% | -5.95% (inactive) | 1.45% (inactive)
O=C(CN1C(=O)COc2ccccc21)N(Cc1cccnc1)Cc1ccccc1F | 78% (inactive) | 96.6% (inactive) | 83.5% (inactive) | 8.57% (inactive) | 74.9% | 83.5% | -2.97% (inactive) | 0.55% (inactive)
CC(CCc1ccccc1)NCC(O)c1ccc(O)c(C(N)=O)c1 (stereo not drawn) | 94% (inactive) | 104% (inactive) | 93.8% (inactive) | 1.8% (inactive) | 92% | 93.8% | 1.17% (inactive) | -3.17% (inactive)
O=C(c1cccc2c1C(=O)N(Cc1cccnc1)C2)N1CCN(c2ccccc2)CC1 | 127% (inactive) | 97.3% (inactive) | 93.3% (inactive) | 3.83% (inactive) | 89.5% | 93.3% | -4.93% (inactive) | -1.09% (inactive)
CCn1cc(C(=O)O)c(=O)c2ccc(C)nc21 | 106% (inactive) | 92.1% (inactive) | 101% (inactive) | 0.53% (inactive) | 100% | 101% | -0.78% (inactive) | -3.83% (inactive)
COc1ccc(NC(=O)CSc2nc3c(c(=O)n2-c2ccc(F)cc2)SCC3)c(OC)c1 | 89% (inactive) | 91.1% (inactive) | 90.7% (inactive) | 13.1% (inactive) | 77.5% | 90.7% | -6.71% (inactive) | 3.87% (inactive)
Cc1nc2cc(NC(=O)N3c4ccccc4CC3C)ccc2o1 (stereo not drawn) | 91% (inactive) | 96.2% (inactive) | 86.3% (inactive) | 8.09% (inactive) | 78.2% | 86.3% | -5.6% (inactive) | -13.4% (inactive)
Cc1ccc(S(=O)(=O)N2CCCN(S(=O)(=O)C3CCS(=O)(=O)C3)CC2)cc1 (stereo not drawn) | 124% (inactive) | 101% (inactive) | 99.1% (inactive) | 8.77% (inactive) | 90.4% | 99.1% | -7.2% (inactive) | 1.09% (inactive)
CCOc1cc(/C=N/n2cnnc2)cc(Br)c1O | 104% (inactive) | 103% (inactive) | 83.3% (inactive) | -8.45% (inactive) | 91.8% | 83.3% | -2.37% (inactive) | 8.33% (inactive)
O=C(CCn1c(=O)oc2ccccc21)N1CCCCCC1 | 112% (inactive) | 99% (inactive) | 98.3% (inactive) | 5.09% (inactive) | 93.3% | 98.3% | 0.95% (inactive) | -1.64% (inactive)
CC(=O)Nc1c(O)[nH]c2ccccc12 | 105% (inactive) | 102% (inactive) | 93.6% (inactive) | -1.07% (inactive) | 94.7% | 93.6% | -8.49% (inactive) | 6.36% (inactive)
CCOc1ccc(NC(=O)Cn2nnc(-c3ccccc3F)n2)cc1 | 105% (inactive) | 100% (inactive) | 94.6% (inactive) | 7.41% (inactive) | 87.2% | 94.6% | -4.42% (inactive) | -2.3% (inactive)

Compound | viability [1] | viability [2] | viability [3] | differential viability (reversal) ([4]; H69AR cells + 2 uM doxorubicin) | viability [4, 7] | viability [4, 8] | inhibition [5] | inhibition [6]
O=C(OC1CCc2ccccc2C1=O)c1ccccc1O (stereo not drawn) | 71% (inactive) | 106% (inactive) | 78.6% (inactive) | -13.2% (inactive) | 91.8% | 78.6% | -1.33% (inactive) | -1.27% (inactive)
O=C(NCC1CCCO1)c1ccc(C(=O)NCC2CCCO2)cc1 (stereo not drawn) | 97% (inactive) | 108% (inactive) | 113% (inactive) | 11.3% (inactive) | 101% | 113% | -6.76% (inactive) | -4% (inactive)
Cc1nc(CNS(=O)(=O)c2cccc(F)c2)cs1 | 64% (inactive) | 93.3% (inactive) | 91.4% (inactive) | 1.23% (inactive) | 90.1% | 91.4% | -1.95% (inactive) | 12.1% (inactive)
Cc1nn(Cc2ccccc2)c(C)c1NC(=O)c1cc(-c2ccco2)on1 | 103% (inactive) | 108% (inactive) | 102% (inactive) | 19.6% (inactive) | 82.6% | 102% | -5.6% (inactive) | -0.55% (inactive)
COc1ccc(C2/C(=C(/O)c3ccc(OC(C)C)cc3)C(=O)C(=O)N2CCCN2CCOCC2)cc1 (stereo not drawn) | 112% (inactive) | 97.7% (inactive) | 92.4% (inactive) | -12.4% (inactive) | 105% | 92.4% | -5.21% (inactive) | -1.09% (inactive)
CCC(C(=O)NC(C)CCc1ccco1)n1nc(C)n2c(cc3occc32)c1=O (stereo not drawn) | 129% (inactive) | 103% (inactive) | 83.5% (inactive) | -16.1% (inactive) | 99.7% | 83.5% | -6.3% (inactive) | -1.64% (inactive)
Cc1c(CNCc2cccs2)c(C(=O)O)c(C)n1Cc1ccccc1 | 91% (inactive) | 109% (inactive) | 99.8% (inactive) | 5.63% (inactive) | 94.2% | 99.8% | -3.97% (inactive) | 0.18% (inactive)
Cc1c(OCC(F)(F)F)ccnc1CS(=O)c1nc2ccccc2[nH]1 (stereo not drawn) | 99% (inactive) | 100% (inactive) | 93.8% (inactive) | 4.31% (inactive) | 89.5% | 93.8% | -1.69% (inactive) | 4.33% (inactive)
C1=C(CCNc2ncnc3c2cnn3-c2ccccc2)CCCC1 | 98% (inactive) | 116% (inactive) | 88.7% (inactive) | 6.36% (inactive) | 82.3% | 88.7% | -4.13% (inactive) | 0.91% (inactive)
COCC(=O)N(C)c1nnc(-c2ccccn2)s1 | 83% (inactive) | 111% (inactive) | 105% (inactive) | 13.6% (inactive) | 91.3% | 105% | -2.57% (inactive) | -1.09% (inactive)
CN(Cc1ccccc1)C(=O)c1cc(-c2ccc(Br)cc2)on1 | 80% (inactive) | 94.2% (inactive) | 103% (inactive) | 7.97% (inactive) | 95.3% | 103% | -4% (inactive) | -3.45% (inactive)
COC(=O)CN(Cc1ccco1)S(=O)(=O)c1ccccc1 | 98% (inactive) | 102% (inactive) | 77.6% (inactive) | -3.33% (inactive) | 80.9% | 77.6% | -2.67% (inactive) | -0.91% (inactive)
CC(C)OC(=O)c1cc(NC(=O)C2C3CCC(O3)C2C(=O)O)cc(C(=O)OC(C)C)c1 (stereo not drawn) | 106% (inactive) | 88.1% (inactive) | 92.9% (inactive) | 3.01% (inactive) | 89.9% | 92.9% | -7.81% (inactive) | -1.09% (inactive)
Cc1ccc(N2CCN(c3ccc(C)cc3)C(CC(=O)O)C2=O)cc1 (stereo not drawn) | 92% (inactive) | 98.2% (inactive) | 97.4% (inactive) | 4.25% (inactive) | 93.2% | 97.4% | -5.89% (inactive) | -3.23% (inactive)
Nn1c(SCC(=O)Nc2ccccc2)nnc1-c1cccnc1 | 78% (inactive) | 96.9% (inactive) | 88.1% (inactive) | 2.29% (inactive) | 85.8% | 88.1% | -8% (inactive) | 3.64% (inactive)
COc1ccc(C(=O)NCCC(C)C)cc1S(=O)(=O)N1CCOCC1 | 98% (inactive) | 98.8% (inactive) | 102% (inactive) | 7.34% (inactive) | 94.2% | 102% | -9.86% (inactive) | 2.73% (inactive)
Cc1ccc(-n2c(C)cc3c2CCCC3=O)cc1 | 113% (inactive) | 112% (inactive) | 93.3% (inactive) | -0.79% (inactive) | 94.1% | 93.3% | -9.07% (inactive) | -3.09% (inactive)
CCCC1Cc2c(sc3ncnc(N)c23)CO1 (stereo not drawn) | 111% (inactive) | 94.5% (inactive) | 90.9% (inactive) | -10.3% (inactive) | 101% | 90.9% | -0.14% (inactive) | -0.73% (inactive)
